KCNK9 block – inhibitors of human KCNK9 two-pore domain potassium channel; B-score at 10 µM; Q9NPC2; AID 488922; HEK293 KCNK9, FluxOR thallium flux fluorescence; stronger effect = lower value; 310,000 compounds, 1.2% hits;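 active = ratio B-score over 3 SD below the library mean, with starting fluorescence within 5 SD of its mean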;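 also: negative B-score means less thallium flux so channel inhibition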
KCNK3 block – human KCNK3 channel inhibition, primary screen. O14649. CHO-KCNK3 thallium flux, FluxOR fluorescence; stronger effect = lower value. B-score at 10 µM. 340,000 compounds, 0.84% hits. AID 602410;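 active = B-score under library mean minus 4 SD, starting fluorescence ratio at most library mean plus 5 SD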;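 also: more negative B-score means stronger inhibition of thallium flux through KCNK3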
KCNQ1 block – blocks the human KCNQ1 potassium channel; P51787; CHO-K1 KCNQ1, FluxOR thallium flux fluorescence; stronger effect = higher value; B-score at 10 µM; 310,000 compounds, 1.3% hits;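 active = compounds whose thallium flux B-score, printed positive for inhibition, exceeds three library SD while starting fluorescence stays within three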;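 also: channel opened by potassium depolarization with thallium stimulus after 20 min compound exposure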
hERG rescue – compounds protecting human hERG from proarrhythmic drug block; CHO-hERG, FluxOR thallium flux, dofetilide IC70 present; activation (rescue from dofetilide block), less the hit threshold, % at 10 µM; 310,000 compounds, 0.51% hits; AID 1511;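 active = activation above the mean of controls blocked by dofetilide plus 5 SD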;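 also: thallium influx through hERG after potassium depolarization seen as dye fluorescence rise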
KCNQ1 pot – potentiators or activators of human KCNQ1 potassium channel; 310,000 compounds, 0.35% hits; P51787; CHO-K1 KCNQ1, thallium flux FluxOR fluorescence; stronger effect = higher value; AID 2648; B-score at 10 µM;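 active = fluorescence ratio B-score, a plate-corrected score, at least three library SD, with initial intensity B-score within 5 SD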
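assay system = KCNQ1-transfected CHO-K1 cells | medium = assay buffer with matched DMSO | probe or stimulus = depolarizing K+/Tl+ stimulus, K2SO4 and Tl2SO4 each 12.5 mM in 5x stock | dosing = single dose | incubation = dye 90 min, compound 20 min, room temperature | detection = kinetic FluxOR fluorescence, 10 s baseline plus 110 s post-stimulus | evaluation = ratio B score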
Kir21 inh – inhibitors of mouse Kir2.1 inward-rectifier potassium channel; B-score at 10 µM; HEK293-Kir2.1, FluxOR thallium flux fluorescence; stronger effect = lower value; 310,000 compounds, 0.85% hits; AID 1672;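 active = fluorescence ratio B-score at or below minus 3 SD of library scores, with starting-brightness B-score within 2 SD, cut at about -4.2 in these data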;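 also: channel flux triggered by added potassium and thallium sulfate stimulus; B-score of peak minus minimum fluorescence over baseline after thallium stimulus; more negative B-score means stronger Kir2.1 block with less thallium influx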
Target sequence (P35561 whole entry, looked up): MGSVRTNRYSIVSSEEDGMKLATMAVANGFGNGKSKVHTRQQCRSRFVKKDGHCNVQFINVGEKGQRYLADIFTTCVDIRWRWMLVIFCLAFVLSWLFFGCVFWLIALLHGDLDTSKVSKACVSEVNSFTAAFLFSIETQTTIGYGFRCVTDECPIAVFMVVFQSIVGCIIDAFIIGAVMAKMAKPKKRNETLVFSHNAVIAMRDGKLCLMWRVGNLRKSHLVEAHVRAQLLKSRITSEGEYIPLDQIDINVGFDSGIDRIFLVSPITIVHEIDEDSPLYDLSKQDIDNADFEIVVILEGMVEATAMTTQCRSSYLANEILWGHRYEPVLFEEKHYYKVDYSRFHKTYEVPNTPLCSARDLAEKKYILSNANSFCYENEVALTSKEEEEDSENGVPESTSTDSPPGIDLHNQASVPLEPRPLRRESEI
KCNK3 inh conf – confirmation of human KCNK3 two-pore domain potassium channel inhibitors; CHO-KCNK3 thallium flux, FluxOR fluorescence; 0% buffer, 100% carvedilol maximal block; 2,400 compounds, 99% hits; ratio percent of control, % at 10 µM; shares compounds with KCNK3 block;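 active = ratio percent of control, averaged over triplicates, above buffer control mean plus 5 SD, cut at about 64% in these data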;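 also: ratio is the fluorescence rise from min to max over baseline after thallium stimulus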
KCNK3 uninduced – activity in cells without induced KCNK3 expression; shares compounds with KCNK3 block; non-induced KCNK3 parental cells, FluxOR thallium flux; stronger effect = lower value; thallium flux ratio (lower = more inhibition) at 10 µM; 2,400 compounds, 40% hits; AID 651747;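 active = thallium flux ratio, averaged over three wells, more than 5 SD below the buffer control mean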;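 also: host cells are CHO cells without KCNK3 induction; ratio is peak minus trough fluorescence over baseline then normalized to buffer controls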
* marks the source's active call; other numbers are inactive results; i = inactive; · = no result given. An excerpt weighted towards active compounds, which were near 3.8% of everything screened.

SMILES	KCNK9 block	KCNK3 block	KCNQ1 block	hERG rescue	KCNQ1 pot	Kir21 inh	KCNK3 inh conf	KCNK3 uninduced
OCc1c(OCc2cccc(F)c2)ccc2ccccc12	i	-9.5*	i	-6.9	i	1.15	97.3*	i
COc1cc(/C=C2\SC(c3ccc(C)cc3)=NC2=O)ccc1O	i	-9.37*	i	-3.7	i	-0.1	142.0*	0.099*
OCCC1CN(C/C=C/c2ccco2)CCN1Cc1ccccc1 (centres undefined)	i	i	i	2.4	i	0.99	·	·
COc1ccc(/C=C2\COc3ccccc3C2=O)c(OC)c1	i	-9.6*	i	-11.8	i	1.3	121.3*	i
CCC(C)NS(=O)(=O)c1ccc(S(=O)(=O)N2CCCC3(CCCCC3)C2)cc1 (centres undefined)	i	-9*	i	-9.9	i	-2.39	117.7*	0.144*
Nc1nc(SCc2ccc(Cl)cc2Cl)n[nH]1	i	i	i	-8.2	i	1.91	·	·
O=C(CN1C(=O)c2ccccc2S1(=O)=O)Nc1ncc(Cl)cc1Cl	·	i	·	·	·	·	·	·
Cn1c(-c2c(N)n(CCc3ccccc3)c3nc4ccccc4nc23)nc2ccccc21	-7.85*	-8.79*	13*	-19.2	i	0.07	157.7*	0.103*
CCOC(=O)C1CCCN(C(=O)c2cc(-c3ccc(C)cc3)nc3ccccc23)C1 (centres undefined)	i	-9.71*	i	-30.8	i	0.91	107.7*	i
O=C1c2cccc3cccc(c23)C(=O)N1CC1CCN(CC(O)COc2ccc3ccccc3c2)CC1 (centres undefined)	i	-9.86*	i	-17.1	i	-1.65	101.3*	0.15*
CCSc1nc2c(c(-c3ccc(C)o3)c1C#N)CCCC2	-6.69*	-8.8*	i	-6.9	i	-1.65	95.7*	i
COc1cccc(-c2cc(CC3(O)CCN(CCCc4ccccc4)CC3)on2)c1	i	i	i	-16.9	i	-2.83	·	·
COc1cccc(-c2nn(-c3ccc(C)cc3)cc2C(=O)N2CCc3cc(OC)c(OC)cc3C2)c1	i	-9.84*	i	-22.6	i	-0.32	103.7*	0.145*
COc1cc(C(=O)OCC(=O)Nc2ccccc2C(=O)NC2CC2)c([N+](=O)[O-])cc1OC	·	i	·	·	·	·	·	·
Cc1nn(-c2ccc3ccccc3c2)c(=O)c2ccccc12	i	-8.93*	i	-10.4	i	-0.21	91.7*	i
Oc1ccc(CN2CCN(Cc3ccccc3)CC2)c2cccnc12	i	i	i	-10.3	i	-3.81	·	·
Cc1ccc(-c2ccc([C@H]3[C@H]4C=CC[C@@H](C)[C@@H]4C(=O)N3Cc3ccccc3)c(F)c2)cc1	i	i	i	-8.8	i	0.18	·	·
CC(OC(=O)c1cc(S(=O)(=O)N2CCOCC2)ccc1F)C(=O)NCc1ccc2c(c1)OCO2 (centres undefined)	i	i	i	-16.2	i	0.05	·	·
COc1ccc(Cl)cc1NC(=O)CN(C)C(=O)c1ccc(N2CCCCCC2)c([N+](=O)[O-])c1	i	-11.8*	i	-16.6	i	-1.79	107.3*	i
CCOC(=O)c1c2c(c(=S)n(-c3ccccc3)c1N)CCC2	i	-10.1*	i	-8.7	i	1.31	123.0*	0.114*
N#Cc1c(N)n(CCc2ccc(F)cc2)c2nc3ccccc3nc12	i	i	i	-8.9	i	-0.46	·	·
CCOC(=O)C[C@H]1c2ccccc2S(=O)(=O)N1Cc1cc(OC)c(OC)c(OC)c1	i	i	i	-4.4	i	0.02	·	·
Cc1cc(NC(=O)CN(C)CCOc2ccccc2)ccc1Br	i	i	i	-18.6	i	-0.07	·	·
CN(CCOc1ccc(Cl)cc1)CC(=O)Nc1ccc(OC(F)(F)F)cc1	i	-9.12*	i	-4.5	i	-1.02	108.3*	0.154*
O=C(Nc1cccc(-c2nc3ccccc3s2)c1)c1cc(=O)c2ccccc2o1	i	i	i	-35.8	i	0.54	·	·
SMILES	KCNK9 block	KCNK3 block	KCNQ1 block	hERG rescue	KCNQ1 pot	Kir21 inh	KCNK3 inh conf	KCNK3 uninduced
O=C(NC1CCN(C(=O)N2c3ccccc3Sc3ccccc32)CC1)c1ccccc1F	i	-10.5*	i	-8.1	i	-0.11	89.3*	i
COc1ccc(Br)cc1CNC(=O)CN1C(=O)C(c2ccccc2)Oc2cccnc21 (centres undefined)	i	-10.3*	i	-9.5	i	-0.55	95.0*	i
COCCn1c(C)nnc1SCC(=O)NNC(=O)c1ccc(Cl)cc1	i	i	i	-5.4	i	1.34	·	·
Nc1nonc1-c1nc2ccccc2n1CC(=O)Nc1ccccc1	i	i	i	-3.8	i	-2.69	·	·
Cc1c(NC(=O)C(C)OC(=O)c2ccc(Br)o2)c(=O)n(-c2ccccc2)n1C (centres undefined)	i	i	i	-7.8	i	0.43	·	·
CCCCCCNS(=O)(=O)c1ccc(Cl)s1	i	-9.23*	i	-5.1	i	-0.79	94.3*	i
N#Cc1c(N)nc(SCC(=O)OCc2ccccc2)c(C#N)c1-c1ccco1	i	-11.4*	i	-8.4	i	-0.79	87.3*	i
CCN1CCN(c2c(/C=C3\SC(=S)N(Cc4ccco4)C3=O)c(C)c(C#N)c(=O)n2C)CC1	i	-16*	7*	-36.6	i	-1.79	141.3*	0.0893*
CCOC(=O)c1cccc(NC(=O)CSc2nncn2-c2ccccn2)c1	i	i	i	-9.1	i	0.18	·	·
Cc1ccc(SCC(=O)N2c3ccccc3Sc3ccccc32)cc1	i	-9.58*	i	-8.1	i	0.08	104.7*	0.157*
CCc1ccc(C(C)NC(=O)COC(=O)c2ccc(-n3cnnn3)cc2)cc1 (centres undefined)	·	i	·	·	·	·	·	·
CC(C)c1ccc(-c2noc(C3CCCN(C(=O)c4ccc(F)cc4F)C3)n2)cc1 (centres undefined)	i	-9.76*	i	-10.6	i	0.25	133.7*	0.144*
O=C(CC1CCCC1)Nc1ccc(Cl)c(S(=O)(=O)N2CCOCC2)c1	·	i	·	·	·	·	·	·
O=C(C(=O)N1CCN(Cc2ccc3c(c2)OCO3)CC1)c1c[nH]c2ccccc12	i	i	i	-1.5	i	-0.89	·	·

Source: PubChem BioAssay (Johns Hopkins Ion Channel Center)
